Test results published in publication PMC9050161 (RSC Advances, 2020).

Tests used:
p110β = details: cited from earlier work
UGT2B17 = UGT2B17 (Homo sapiens, UniProt O75795); experiment: Inhibition of UGT2B17; format: biochemical; details: PI-103 1, 10 and 100 μM
Summary of the method: (§1)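 Recombinant human UGTs screened with probe substrates: β-estradiol for UGT1A1, propofol for 1A9, and 4-methylumbelliferone for 1A3, 1A6, 1A7, 1A8, 1A10, 2B4, 2B7, 2B10, 2B15 and 2B17. Incubated at 37 °C without (control) or with test compound at 1, 10 or 100 μM. Glucuronide formation measured relative to control; triplicate.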

MRP1 = MRP1 (Homo sapiens, UniProt P33527); experiment: M2 excretion in HeLa1A9 cells after shRNA knock-down of MRP1; format: cell-based; details: MRP1 partially silenced
Summary of the method: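 shRNA plasmid against BCRP, MRP1, MRP3 or MRP4 transfected into UGT1A9-expressing HeLa cells, then exposed to 5 μM test compound in HBSS. Medium sampled at 30–120 min with replacement; cells collected at 120 min. UHPLC gave extracellular and intracellular glucuronide, excretion rate, efflux clearance (excretion rate/intracellular concentration) and fraction metabolized (fmet), each compared with control. Triplicate.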

UGT2B15 = UGT2B15 (Homo sapiens, UniProt P54855); experiment: Inhibition of UGT2B15; format: biochemical; details: PI-103 1, 10 and 100 μM
Summary of the method: as §1

p110δ = details: cited from earlier work
CYP1A1 = CYP1A1 (Homo sapiens, UniProt P04798); experiment: Inhibition of CYP1A1; format: biochemical
Summary of the method: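 Recombinant human CYPs at 0.05 mg mL−1 protein, each with its probe substrate near Km: ethoxyresorufin 1 μM (CYP1A1), phenacetin 100 μM (CYP1A2), nifedipine 40 μM (CYP3A4, 3A5). Incubated at 37 °C without (control) or with test compound at 1, 10 and 100 μM. Supernatant analysed by UHPLC-TQD-MS; activity relative to control; triplicate.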

mice = details: cited from earlier work
DNA-PK = details: cited from earlier work

Sequence of CYP1A1 (P04798 whole entry): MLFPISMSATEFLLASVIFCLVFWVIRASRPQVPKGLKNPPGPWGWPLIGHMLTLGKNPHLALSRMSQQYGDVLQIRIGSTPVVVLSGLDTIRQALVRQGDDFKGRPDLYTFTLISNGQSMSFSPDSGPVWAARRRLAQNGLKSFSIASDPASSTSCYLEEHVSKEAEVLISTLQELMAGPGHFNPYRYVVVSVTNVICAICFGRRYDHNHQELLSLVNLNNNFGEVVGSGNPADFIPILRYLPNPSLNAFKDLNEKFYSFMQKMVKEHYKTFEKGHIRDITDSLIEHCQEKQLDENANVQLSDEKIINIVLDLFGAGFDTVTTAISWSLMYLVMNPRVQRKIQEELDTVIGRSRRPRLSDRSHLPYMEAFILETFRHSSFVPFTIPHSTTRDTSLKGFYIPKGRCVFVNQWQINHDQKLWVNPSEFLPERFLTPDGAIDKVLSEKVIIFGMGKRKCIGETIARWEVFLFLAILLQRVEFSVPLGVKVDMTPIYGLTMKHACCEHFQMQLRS
Sequence of UGT2B17 (O75795 24-530): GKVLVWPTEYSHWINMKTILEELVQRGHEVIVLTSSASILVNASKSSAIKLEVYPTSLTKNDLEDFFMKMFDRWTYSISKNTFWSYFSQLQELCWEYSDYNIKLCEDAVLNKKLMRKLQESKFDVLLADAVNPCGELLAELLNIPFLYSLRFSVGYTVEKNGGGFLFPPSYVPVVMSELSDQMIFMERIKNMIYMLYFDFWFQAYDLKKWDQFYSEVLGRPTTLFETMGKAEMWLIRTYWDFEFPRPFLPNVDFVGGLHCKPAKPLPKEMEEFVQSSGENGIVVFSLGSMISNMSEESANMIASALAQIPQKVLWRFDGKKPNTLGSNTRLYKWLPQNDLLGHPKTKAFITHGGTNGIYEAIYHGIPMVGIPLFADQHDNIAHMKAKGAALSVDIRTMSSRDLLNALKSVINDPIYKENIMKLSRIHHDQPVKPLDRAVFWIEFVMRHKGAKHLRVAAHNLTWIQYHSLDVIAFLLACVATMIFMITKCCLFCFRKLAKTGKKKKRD
Sequence of MRP1 (P33527 whole entry): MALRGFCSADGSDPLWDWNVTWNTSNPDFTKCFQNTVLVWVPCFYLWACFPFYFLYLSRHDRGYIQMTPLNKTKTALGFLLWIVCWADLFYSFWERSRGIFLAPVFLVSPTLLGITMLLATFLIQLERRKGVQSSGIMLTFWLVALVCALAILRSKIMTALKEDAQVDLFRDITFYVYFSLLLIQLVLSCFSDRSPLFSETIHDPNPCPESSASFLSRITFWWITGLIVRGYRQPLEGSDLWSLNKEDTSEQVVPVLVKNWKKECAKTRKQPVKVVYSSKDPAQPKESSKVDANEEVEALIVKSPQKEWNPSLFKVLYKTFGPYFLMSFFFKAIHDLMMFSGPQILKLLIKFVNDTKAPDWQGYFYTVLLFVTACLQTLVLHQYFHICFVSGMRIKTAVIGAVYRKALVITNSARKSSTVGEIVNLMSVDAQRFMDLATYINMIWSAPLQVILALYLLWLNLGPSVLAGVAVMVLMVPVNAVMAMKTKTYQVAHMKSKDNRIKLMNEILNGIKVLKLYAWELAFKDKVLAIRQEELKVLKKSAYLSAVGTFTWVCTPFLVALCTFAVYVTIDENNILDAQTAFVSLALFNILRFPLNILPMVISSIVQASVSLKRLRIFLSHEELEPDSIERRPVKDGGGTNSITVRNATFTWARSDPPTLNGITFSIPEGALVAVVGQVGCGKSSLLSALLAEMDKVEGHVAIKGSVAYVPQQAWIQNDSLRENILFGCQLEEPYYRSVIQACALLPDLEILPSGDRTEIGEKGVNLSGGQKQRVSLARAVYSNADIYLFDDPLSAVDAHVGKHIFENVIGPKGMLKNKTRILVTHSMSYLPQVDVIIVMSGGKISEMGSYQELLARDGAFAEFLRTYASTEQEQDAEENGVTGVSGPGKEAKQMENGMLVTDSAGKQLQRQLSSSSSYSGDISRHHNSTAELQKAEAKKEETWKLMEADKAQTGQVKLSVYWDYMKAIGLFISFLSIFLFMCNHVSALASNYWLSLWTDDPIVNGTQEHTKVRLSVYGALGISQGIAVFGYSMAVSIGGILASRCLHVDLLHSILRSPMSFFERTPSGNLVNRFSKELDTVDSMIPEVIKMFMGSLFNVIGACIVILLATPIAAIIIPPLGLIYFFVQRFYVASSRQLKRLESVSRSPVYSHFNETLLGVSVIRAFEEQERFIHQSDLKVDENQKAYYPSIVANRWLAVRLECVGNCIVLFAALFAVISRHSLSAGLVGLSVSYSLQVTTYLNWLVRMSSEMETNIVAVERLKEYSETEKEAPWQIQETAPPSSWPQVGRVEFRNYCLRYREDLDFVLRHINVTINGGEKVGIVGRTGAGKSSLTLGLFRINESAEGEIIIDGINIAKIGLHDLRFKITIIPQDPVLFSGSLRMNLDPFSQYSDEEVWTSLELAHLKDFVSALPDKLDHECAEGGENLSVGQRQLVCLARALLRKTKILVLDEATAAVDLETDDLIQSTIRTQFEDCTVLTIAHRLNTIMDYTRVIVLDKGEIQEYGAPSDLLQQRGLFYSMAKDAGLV
Sequence of UGT2B15 (P54855 24-530): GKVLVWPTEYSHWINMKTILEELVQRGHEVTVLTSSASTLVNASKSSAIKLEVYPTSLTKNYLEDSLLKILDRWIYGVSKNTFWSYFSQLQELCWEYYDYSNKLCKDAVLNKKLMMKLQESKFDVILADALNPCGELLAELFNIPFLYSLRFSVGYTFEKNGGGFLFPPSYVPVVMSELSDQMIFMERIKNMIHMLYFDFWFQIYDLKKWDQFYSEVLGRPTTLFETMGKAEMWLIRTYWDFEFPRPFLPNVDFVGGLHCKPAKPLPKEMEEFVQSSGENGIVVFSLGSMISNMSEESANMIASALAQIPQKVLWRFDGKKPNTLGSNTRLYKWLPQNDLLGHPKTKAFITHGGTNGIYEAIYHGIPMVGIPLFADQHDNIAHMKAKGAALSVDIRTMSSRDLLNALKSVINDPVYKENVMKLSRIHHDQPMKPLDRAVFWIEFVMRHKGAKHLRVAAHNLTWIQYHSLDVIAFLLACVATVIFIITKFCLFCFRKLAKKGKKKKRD

SMILES: Oc1cccc(-c2nc(N3CCOCC3)c3oc4ncccc4c3n2)c1 [PI-103]
- IC50 (p110β): 88 nM
- inhibitory effect (UGT2B17): negligible
- reduction in fmet value (MRP1): 29.2%
- inhibitory effect (UGT2B15): negligible
- IC50 (CYP1A1): 16800 ± 1760 nM
- residual activity (CYP1A1; CYP1A1, 100 μM PI-103): 21.39 % of the negative control
- toxicity in mice (mice): little toxicity
